Reference: ChEMBL document CHEMBL2311268, “Targeting the binding function 3 (BF3) site of the androgen receptor through virtual screening. 2. development of 2-((2-phenoxyethyl) thio)-1H-benzimidazole derivatives” (J Med Chem, 2013)
Activity calls are given as the source filed them. No cut-off for these calls is given here.

Tests used:
LNCaP [1] = test: Cytotoxicity against human LNCAP cells assessed as growth inhibition at 6 uM after 4 days; format: functional, cell-based
In short: (§1)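 Viability read after a 4-day incubation with compound at 6 µM in LNCaP, enzalutamide-resistant LNCaP-derived and AR-independent PC3 prostate cancer cells; data given as mean ± SEM.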

LNCaP [2] = test: Cytotoxicity against enzalutamide-resistant human LNCAP cells assessed as growth inhibition at 6 uM after 4 days; format: functional, cell-based; in short: as §1
PC-3 = test: Cytotoxicity against AR independent human PC3 cells assessed as growth inhibition at 6 uM after 4 days; format: functional, cell-based; in short: as §1
[3] = biological target: T1, Estrogen receptor (Homo sapiens) (UniProt P03372); test: Inhibition of estrogen receptor alpha in human MCF7 cells at 1 to 10 uM after 3 days by luciferase reporter gene assay; format: cell-based
T1 sequence (whole entry): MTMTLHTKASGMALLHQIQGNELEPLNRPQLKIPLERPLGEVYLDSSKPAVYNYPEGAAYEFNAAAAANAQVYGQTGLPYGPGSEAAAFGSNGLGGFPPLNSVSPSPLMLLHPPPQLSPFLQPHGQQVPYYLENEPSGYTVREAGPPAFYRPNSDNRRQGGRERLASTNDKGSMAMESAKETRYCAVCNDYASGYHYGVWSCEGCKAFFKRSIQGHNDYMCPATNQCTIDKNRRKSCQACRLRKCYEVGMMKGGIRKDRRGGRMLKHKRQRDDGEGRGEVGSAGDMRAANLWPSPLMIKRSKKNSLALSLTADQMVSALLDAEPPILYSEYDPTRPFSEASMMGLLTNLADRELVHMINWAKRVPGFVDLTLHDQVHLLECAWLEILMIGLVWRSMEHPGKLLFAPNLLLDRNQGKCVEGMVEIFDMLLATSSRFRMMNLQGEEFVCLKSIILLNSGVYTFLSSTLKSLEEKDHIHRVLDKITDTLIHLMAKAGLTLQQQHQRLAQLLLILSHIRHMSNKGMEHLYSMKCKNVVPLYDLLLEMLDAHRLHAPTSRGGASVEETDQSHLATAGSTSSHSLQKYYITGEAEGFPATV
In short: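 MCF-7 cells were kept 5 days in phenol-red-free RPMI 1640 with 10% CSS, then seeded. After 24 h they were transfected with a luciferase plasmid driven by a consensus estrogen response element. Next day they were treated with 1 nM E2 plus test compound (10 µM final) in 0.1% EtOH/0.1% DMSO. Cells were lysed 24 h later and luminescence read.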

Androgen receptor [4] = biological target: T2, Androgen receptor (Homo sapiens, UniProt P10275); test: Inhibition of BF3 site of androgen receptor in human LNCAP cells expressing ARR2PB after 3 days by eGFP transcriptional assay; format: cell-based
T2 sequence (P10275 whole entry): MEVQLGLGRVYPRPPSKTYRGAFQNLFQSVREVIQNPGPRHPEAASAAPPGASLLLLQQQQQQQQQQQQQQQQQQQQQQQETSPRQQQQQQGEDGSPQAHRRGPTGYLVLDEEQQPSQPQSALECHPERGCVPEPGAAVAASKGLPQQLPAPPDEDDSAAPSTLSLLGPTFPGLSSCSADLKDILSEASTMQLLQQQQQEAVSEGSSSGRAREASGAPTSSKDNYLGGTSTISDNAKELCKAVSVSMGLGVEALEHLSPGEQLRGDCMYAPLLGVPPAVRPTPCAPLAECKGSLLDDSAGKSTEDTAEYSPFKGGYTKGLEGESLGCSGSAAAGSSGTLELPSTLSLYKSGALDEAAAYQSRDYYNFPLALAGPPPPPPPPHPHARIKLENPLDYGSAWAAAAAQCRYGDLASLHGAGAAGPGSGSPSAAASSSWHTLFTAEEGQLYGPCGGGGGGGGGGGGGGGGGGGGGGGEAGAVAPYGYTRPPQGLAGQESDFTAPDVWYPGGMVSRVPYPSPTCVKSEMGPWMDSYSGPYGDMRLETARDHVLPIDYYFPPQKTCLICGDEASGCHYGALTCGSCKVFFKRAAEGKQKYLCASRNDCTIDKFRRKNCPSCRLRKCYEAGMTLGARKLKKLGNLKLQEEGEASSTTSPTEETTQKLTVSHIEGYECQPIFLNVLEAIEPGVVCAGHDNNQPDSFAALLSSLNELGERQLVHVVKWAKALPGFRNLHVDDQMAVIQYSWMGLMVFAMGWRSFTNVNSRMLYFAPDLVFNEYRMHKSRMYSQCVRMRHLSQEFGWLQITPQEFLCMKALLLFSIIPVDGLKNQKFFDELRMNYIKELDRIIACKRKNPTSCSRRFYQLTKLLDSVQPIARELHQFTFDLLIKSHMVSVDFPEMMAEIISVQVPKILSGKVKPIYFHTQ

Androgen receptor [5] = biological target: T2, Androgen receptor; test: Inhibition of BF3 site of androgen receptor in human LNCAP cells expressing ARR2PB assessed as reduction in PSA level after 3 days; format: cell-based
Androgen receptor [6] = biological target: T2, Androgen receptor; format: cell-based, LNCaP

| SMILES | IC50 (Androgen receptor [4]) [µM] | further results |
| --- | --- | --- |
| Cc1cccc(C)c1OCCSc1nc2ccccc2[nH]1 | 2.7 | growth inhibition (GI) (LNCaP [1]): Active; growth inhibition (GI) (LNCaP [2]): Active; growth inhibition (GI) (PC-3): inactive; inhibition [3]: inactive; IC50 (Androgen receptor [5]): 1.9 µM; IC50 (Androgen receptor [6]): 6.8 µM |
| Cc1ccc(OCCSc2nc3ccccc3[nH]2)cc1 | 7 | – |
| CCOC(=O)Cn1c(SCCOc2cc(C)cc(C)c2)nc2ccccc21 | > 200 | – |
| NS(=O)(=O)c1ccc(OCCSc2nc3ccccc3[nH]2)cc1 | 62 | – |
| CCOC(=O)Cn1c(SCCOc2cccc(CC)c2)nc2ccccc21 | 55 | – |
| Cc1ccc(OCCSc2nc3ccccc3n2CC(=O)O)cc1C | > 200 | – |
| CCOC(=O)Cn1c(SCCOc2cccc(C)c2)nc2ccccc21 | 14.1 | – |
| CCc1cccc(OCCSc2nc3ccccc3n2CC(=O)OC)c1 | > 200 | – |
| CCN(CC)C(=O)Cn1c(SCCOc2cccc(C)c2)nc2ccccc21 | > 200 | – |
| Cc1cccc(OCCSc2nc3ccccc3n2CCC(=O)O)c1 | > 200 | – |
| C=CCc1cccc(OCCSc2nc3ccccc3n2CC(=O)OC)c1 | > 200 | – |
| Cc1ccccc1OCCSc1nc2ccccc2[nH]1 | 19 | – |
| Clc1ccc(OCCSc2nc3ccccc3[nH]2)cc1 | 4 | – |
| c1ccc(OCCSc2cc3ccccc3[nH]2)cc1 | 5.4 | – |
| c1ccc(OCCCSc2nc3ccccc3[nH]2)cc1 | > 200 | – |
| Cc1ccc(OCCSc2nc3ccccc3n2CCC(=O)O)cc1 | > 200 | – |
| c1ccc(OCCSc2nc3ccccc3[nH]2)cc1 | – | growth inhibition (GI) (LNCaP [1]): inactive; growth inhibition (GI) (LNCaP [2]): inactive; growth inhibition (GI) (PC-3): inactive; inhibition [3]: inactive |
| CCc1cccc(OCCSc2nc3ccccc3n2CCC(=O)O)c1 | > 200 | – |
| COC(=O)Cn1c(SCCOc2ccc(C)cc2)nc2ccccc21 | 32.9 | – |
| CCn1c(SCCOc2ccccc2)nc2ccccc21 | 12 | – |
| Cc1cccc(OCCSc2nc3ccccc3n2CC(=O)O)c1 | > 200 | – |
| Cc1cccc(OCCSc2nc3ccccc3n2C)c1 | 45 | – |
| O=C(O)CCn1c(SCCOc2ccccc2)nc2ccccc21 | > 200 | – |
| c1ccc(CCCSc2nc3ccccc3[nH]2)cc1 | 12 | – |
| Cc1cc(C)cc(OCCSc2nc3ccccc3n2CC(=O)O)c1 | > 200 | – |
| c1ccc(CCSc2nc3ccccc3[nH]2)cc1 | 7.4 | – |

| SMILES | IC50 (Androgen receptor [4]) [µM] | further results |
| --- | --- | --- |
| c1ccc(OCCNc2nc3ccccc3[nH]2)cc1 | > 200 | – |
| OCCn1c(SCCOc2ccccc2)nc2ccccc21 | > 200 | – |
| c1ccc(OCCSc2nc3ccccc3o2)cc1 | > 200 | – |
| Cc1cccc(OCCSc2nc3ccccc3n2CC(=O)N2CCOCC2)c1 | > 200 | – |
| Cc1ccc(C)c(OCCSc2nc3ccccc3n2CC(=O)O)c1 | > 200 | – |
| CCn1c(SCCOc2cccc(C)c2)nc2ccccc21 | 35 | – |
| Cc1cccc(OCCSc2nc3ccccc3[nH]2)c1 | 1.8 | growth inhibition (GI) (LNCaP [1]): Active; growth inhibition (GI) (LNCaP [2]): Active; growth inhibition (GI) (PC-3): inactive; inhibition [3]: inactive; IC50 (Androgen receptor [5]): 3.3 µM; IC50 (Androgen receptor [6]): 13 µM |
| CC(C)(C)c1cccc(OCCSc2nc3ccccc3n2CC(=O)O)c1 | > 200 | – |
| Cc1ccc(OCCSc2nc3ccccc3n2CC(=O)OC(C)C)cc1 | 11.1 | – |
| CCc1cccc(OCCSc2nc3ccccc3n2CC(=O)O)c1 | > 200 | – |
| [O-][S+](CCOc1ccccc1)c1nc2ccccc2[nH]1 (stereo not drawn) | > 200 | – |
| Cc1ccc(OCCSc2nc3ccccc3n2CC(=O)OC(C)C)cc1C | 30.6 | – |
| COCCn1c(SCCOc2cccc(C)c2)nc2ccccc21 | 24.1 | – |
| COC(=O)Cn1c(SCCOc2ccc(C)c(C)c2)nc2ccccc21 | > 200 | – |
| Cc1ccc(OCCSc2nc3ccccc3n2CC(=O)O)cc1 | 164 | – |
| Cc1cccc(OCCSc2nc3ccccc3n2CC(=O)OC(C)C)c1 | 13.7 | – |
| COCCn1c(SCCOc2ccc(C)cc2)nc2ccccc21 | 12.7 | – |
| C=CCn1c(SCCOc2ccccc2)nc2ccccc21 | > 200 | – |
| Cc1cccc(OCCSc2nc3ccccc3n2CCOc2ccccc2)c1 | > 200 | – |
| CCOC(=O)Cn1c(SCCOc2ccc(C)c(C)c2)nc2ccccc21 | 40.3 | – |
| CCOc1cccc(OCCSc2nc3ccccc3n2CCOc2ccc(C)cc2)c1 | 22.8 | – |
| Clc1cccc(OCCSc2nc3ccccc3[nH]2)c1 | 5 | – |
| NS(=O)(=O)c1cccc2cc(SCCOc3ccccc3)[nH]c12 | 1.5 | growth inhibition (GI) (LNCaP [1]): Active; growth inhibition (GI) (LNCaP [2]): Active; growth inhibition (GI) (PC-3): inactive; inhibition [3]: inactive; IC50 (Androgen receptor [5]): 1.6 µM; IC50 (Androgen receptor [6]): 6.4 µM |
| c1ccc(OCCCc2nc3ccccc3[nH]2)cc1 | > 200 | – |
| O=S(=O)(CCOc1ccccc1)c1nc2ccccc2[nH]1 | > 200 | – |
| c1ccc(NCCSc2nc3ccccc3[nH]2)cc1 | > 200 | – |
